Experimental data taken from PMC5394958 (Haematologica, 2016).
Values joined by “and” are separate entries in the source; they are usually repeats but may differ in a detail not shown here. Equal entries are not always repeated. Where two headings read alike, the source gives them in different places.

Tests used:
T315I BCR-ABL1 mutation = conditions: cited from earlier work
TIE2 [1] = assay: Plasma angiopoietin 2; type: in vivo, human; conditions: Day 22 compared to baseline
BCR-ABL1 or FLT3 [2] = assay: Ex vivo incubation of patient whole blood, phosphorylation of CRKL or FLT3; type: cell-based; conditions: Homo sapiens, read-out: IC50 for inhibition of phosphorylation
How it was run: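 Predose screening whole blood from TKI-resistant CML or AML patients was incubated with test compound ex vivo. Mononuclear cells were then fixed and permeabilized. Phosphorylation of CRKL or FLT3 was measured, with pCRKL read by flow cytometry. IC50 for inhibition of phosphorylation was determined per evaluable sample.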

acute myeloid leukemia = assay: Clinical response in AML patients; type: in vivo, human; conditions: 5 patients with AML
How it was run: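 Relapsed or refractory AML patients (ECOG ≤1) received oral drug daily in continuous 28-day cycles. Powder-in-capsule dosing ran from 57 mg QD up to 1200 mg QD, and tablets from 100 mg. Intra-patient dose escalation was allowed. Disease response was assessed locally every 3 cycles by standard criteria.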

c-ABL1 = conditions: cited from earlier work
[3] = type: in vivo, human
TRKA = conditions: cited from earlier work
[4] = Phase 1 safety: adverse events; type: in vivo, human
How it was run: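 First-in-human, multicenter, single-arm oral study in 57 patients, given daily in 28-day cycles. Powder-in-capsule doses escalated from 57 mg QD to 1200 mg QD over 11 cohorts, doubling between the initial single-patient cohorts. Titration was accelerated 3+3, switching to standard 3+3 at grade ≥2 AEs. Tablet cohorts followed, up to 200 mg BID. AEs were graded by NCI CTC v3.0, and DLTs were assessed in cycle 1.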

[5] = Plasma pharmacokinetics after multiple oral doses; type: in vivo, human; conditions: for Tmax: median Tmax
TRKB = conditions: cited from earlier work
TIE2 [6] = conditions: cited from earlier work
chronic myeloid leukemia [7] = assay: Clinical response in CML patients; type: in vivo, human
BCR-ABL1 T315I = conditions: cited from earlier work
[8] = Human plasma protein binding; type: in vitro ADME
BCR-ABL1 or FLT3 [9] = assay: Pharmacodynamics in dosed patients: pCRKL / pSTAT5 in blood cells; type: in vivo, human; conditions: of 45 patients with evaluable samples
chronic myeloid leukemia [10] = conditions: CP-CML patients; cited from earlier work

Cc1cn(-c2cc(NC(=O)c3ccc(C)c(Nc4nccc(-c5cccnc5)n4)c3)cc(C(F)(F)F)c2)cn1 [nilotinib]
effectiveness against the T315I BCR-ABL1 mutation (T315I BCR-ABL1 mutation): not effective

CNC(=O)c1cc(Oc2ccc(NC(=O)Nc3cc(C(C)(C)C)nn3-c3ccc4ncccc4c3)c(F)c2)ccn1 [rebastinib]
patient samples with ANG2 increases (TIE2 [1]): 19/20 | IC50 (BCR-ABL1 or FLT3 [2]): < 200 nM | AML patients with a response (acute myeloid leukemia): None | IC50 (c-ABL1): 0.7 nM | patients with nervous system disorders ([3]; high Cmax subgroup): 13 patients | patients with nervous system disorders ([3]; low Cmax subgroup): 7 patients | patients with nervous system disorders ([3]; middle Cmax subgroup): 5 patients | IC50 (TRKA): 0.17 nM | patients with DLT in first cycle ([4]; 200 mg BID tablet): 2 n | patients with DLT in first cycle ([4]; 1200 mg QD PIC): 1 n | SAE muscular weakness ([4]; N=57): 4 patients | patients with AEs suggestive of nervous system disorders, any grade ([4]; N=57): 33% | patients with Grade 3 or 4 AE ([4]; N=57): 34 patients | patients with SAEs related to study treatment ([4]; N=57): 18 patients | patients with musculoskeletal disorders of all grades ([4]; N=57): 22 patients | patients with serious adverse events (SAEs) ([4]; N=57): 34 patients | patients with visual abnormalities ([4]; N=57): 19 patients | treatment-related SAE ([4]; dose levels below 300 mg BID (PIC) and 100 mg QD (tablet)): No treatment-related SAE | CML patients with AEs suggestive of potential ≥Grade 3 cardiomyopathy ([4]; in vivo): 4 patients | Dose-limiting toxicities ([4]; in vivo): dysarthria, muscle weakness, and peripheral neuropathy | patients discontinued due to musculoskeletal disorders ([4]; in vivo): 2 patients | patients with at least one AE of any grade ([4]; in vivo): 57 (100%) patients (%) | deaths deemed related ([4]; n=8 deaths): none | patients with visual abnormalities first reported during Cycle 1 ([4]; of 19): 10 patients | patients with Grade 3 musculoskeletal events ([4]; of 22): 13 patients | patients with musculoskeletal disorders during Cycle 1 ([4]; of 22): 14 patients | patients with Grade 3 AESI possibly or probably related ([4]; of 27 additional patients at 150 mg BID): 18 patients | maximum tolerated dose (MTD) ([4]; tablets, twice daily (BID)): 150 mg | free drug in circulation ([5]; at 200 ng/mL, based on plasma protein binding): ~ 1.3 nM | Bioavailability, formulated tablets compared to unformulated capsules ([5]; human, plasma, oral): 3- to 4 fold | Exposure, tablets compared to PIC ([5]; human, plasma, oral): approximately 3 fold | half-life ([5]; human, plasma, oral): 12 to 15 h | initial distribution phase from Tmax ([5]; human, plasma, oral): 6–8 hours postdose | trough concentrations as % of Cmax ([5]; human, plasma, oral): 10–20% | Tmax ([5]; human, plasma, oral, PIC): 2 h | Tmax ([5]; human, plasma, oral, tablets): 1 to 1.5 h | Average plasma levels ([5]; ~1–4 hours postdose, 150 mg BID): 200 ng/mL and 360 nM | IC50 (TRKB): 0.42 nM | IC50 (TIE2 [6]): 0.058 nM | patients with complete cytogenetic response (chronic myeloid leukemia [7]; T315I): 1 patients | patients with complete hematologic response (chronic myeloid leukemia [7]; T315I): 4 patients | patients with major molecular response (chronic myeloid leukemia [7]; T315I): 2 patients | patients with minor cytogenetic response (chronic myeloid leukemia [7]; T315I): 3 patients | patients with minor hematologic response (chronic myeloid leukemia [7]; T315I): 0 patients | patients with partial cytogenetic response (chronic myeloid leukemia [7]; T315I): 1 patients | patients with partial hematologic response (chronic myeloid leukemia [7]; T315I): 3 patients | patients with complete hematologic response (chronic myeloid leukemia [7]; fifty evaluable): 8 patients | patients with minor hematologic response (chronic myeloid leukemia [7]; fifty evaluable): 3 patients | patients with partial hematologic response (chronic myeloid leukemia [7]; fifty evaluable): 4 patients | overall cytogenetic response rate of CML patients (chronic myeloid leukemia [7]; human, in vivo): 21% | complete hematologic responses (chronic myeloid leukemia [7]; in 40 evaluable CML patients): Eight | patients with complete cytogenetic response (chronic myeloid leukemia [7]; of 37 evaluable): 2 patients | patients with cytogenetic response (chronic myeloid leukemia [7]; of 37 evaluable): 8 patients | patients with minor cytogenetic response (chronic myeloid leukemia [7]; of 37 evaluable): 4 patients | patients with partial cytogenetic response (chronic myeloid leukemia [7]; of 37 evaluable): 2 patients | patients with molecular response (major molecular response) (chronic myeloid leukemia [7]; of 40 evaluable): Four | efficacy in mouse model (BCR-ABL1 T315I): effective | fraction unbound [8]: 0.0035 | patients with significant (>50%) inhibition of phosphorylation of CRKL and/or STAT5 (BCR-ABL1 or FLT3 [9]): 20 patients

Cc1ccc(C(=O)Nc2ccc(CN3CCN(C)CC3)c(C(F)(F)F)c2)cc1C#Cc1cnc2cccnn12 [ponatinib]
effectiveness against the T315I mutation (T315I BCR-ABL1 mutation): effective

COc1cc(Nc2c(C#N)cnc3cc(OCCCN4CCN(C)CC4)c(OC)cc23)c(Cl)cc1Cl [bosutinib]
effectiveness against the T315I BCR-ABL1 mutation (T315I BCR-ABL1 mutation): not effective

COC(=O)C[C@](O)(CCCC(C)(C)O)C(=O)O[C@@H]1C(OC)=C[C@]23CCCN2CCc2cc4c(cc2[C@H]13)OCO4 [omacetaxine mepesuccinate]
cytogenetic responses (chronic myeloid leukemia [10]): ~ 20%
